Series [1] concerns the target Transcription factor p65 (Homo sapiens) (UniProt Q04206). Briefly: Inhibition of nuclear DNA binding to NF-kappaB p65 subunit in TNF-alpha-stimulated human KBM5 cells at 100 uM after 30 mins by EMSA relative to control. The class given is cell-based. In short, it runs like this: (§1)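 Direct DNA-binding test: nuclear extracts from untreated KBM-5 cells or cells given 0.1 nM TNF for 30 min were incubated for 30 min with compound at various concentrations. Binding to a 32P-labeled HIV LTR κB oligonucleotide was then assessed by EMSA.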
A general note: In EMSA bound probe runs differently from free probe, usually more slowly.

For series [2] the target is unchanged. Briefly: Inhibition of nuclear DNA binding to NF-kappaB p65 subunit in TNF-alpha-stimulated human KBM5 cells at 50 uM after 30 mins by EMSA relative to control. The class given is cell-based. In a few lines: as §1
For series [3] the target is unchanged. Briefly: Inhibition of nuclear DNA binding to NF-kappaB p65 subunit in TNF-alpha-stimulated human KBM5 cells at 10 uM after 30 mins by EMSA relative to control. It counts as cell-based. In a few lines:
as §1

The subject of series [4] is KBM5. Briefly: Inhibition of NF-kappaB activation in human KBM5 cells at 100 uM treated for 12 hrs before TNFalpha challenge by EMSA. To be noted: TDE = time-dependent effect. The class given is cell-based. In short, it runs like this:
(§2)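 KBM-5 cells (1×10^6/mL) preincubated with compound for 12 h, then stimulated with 0.1 nM TNFα for 30 min. Nuclear extracts (15 μg protein) incubated with 16 fmol 32P-end-labeled 45-mer HIV LTR NF-κB oligonucleotide for 30 min at 37°C and resolved by EMSA. DMSO stock diluted in culture medium.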

Series [5] concerns KBM5. Nature of the series: Inhibition of NF-kappaB activation in human KBM5 cells at 5 to 100 uM treated for 12 hrs in absence of TNFalpha by EMSA.
Series [6] concerns KBM5. Nature of the series: Inhibition of TNF-alpha-induced NF-kappaB activation in human KBM5 cells at 100 uM treated for 12 hrs before TNFalpha challenge measured after 30 mins by EMSA relative to control. It counts as cell-based. In short, it runs like this: as §2
Series [7] has as its system KBM5. Nature of the series: Inhibition of NF-kappaB activation in human KBM5 cells at 100 uM treated for 12 hrs before TNFalpha challenge measured after 4 hrs by EMSA relative to control. The class given is cell-based.
Series [8] has as its system KBM5. Nature of the series: Cytotoxicity against human KBM5 cells at 10 uM after 72 hrs by MTT assay. It counts as functional, cell-based. In a few lines:
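MTT viability: KBM-5 cells (5000 per well) in triplicate with or without compound for 72 h at 37 °C. MTT (5 mg/ml in PBS) added for 2 h at 37 °C. Extraction buffer (20% SDS, 50% dimethylformamide) added overnight at 37 °C, then OD read at 570 nm.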
In general terms: Tetrazolium assays rely on reduction of a dye to a coloured formazan, in cell work by metabolically active cells.

Series [9] deals with KBM5. Briefly: Inhibition of NF-kappaB activation in human KBM5 cells at 100 uM treated for 12 hrs before TNFalpha challenge measured after 12 hrs by EMSA relative to control. The class given is cell-based. In short, it runs like this:
(§3)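 Time course: KBM-5 cells (1×10^6/mL) exposed to 100 μM compound for varying times before 0.1 nM TNF for 30 min. Nuclear extracts (15 μg protein) were probed by EMSA with 16 fmol 32P-labeled HIV LTR κB 45-mer for 30 min at 37°C.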

The test system of series [10] is KBM5. Nature of the series: Inhibition of TNF-alpha-induced IKK activation in human KBM5 cells at 100 uM treated for 12 hrs before TNFalpha challenge by immunoprecipitation assay. The class given is cell-based. Particulars: TDE = time-dependent effect. In short, it runs like this:
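KBM-5 cells (5×10^6/mL) preincubated with 100 μM compound for 12 h, then given 1 nM TNF for the indicated times. IKK immunoprecipitated from whole-cell lysates with anti-IKK-α and assayed at 30°C for 30 min: 50 mM HEPES pH 7.4, 20 mM MgCl2, 2 mM DTT, [32P]ATP, unlabeled ATP, 2 μg GST-IκBα(1-54). Phosphorylated substrate shown by SDS-PAGE/phosphorimaging; total IKK-α/β by immunoblot.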

A short description of series [11]: Inhibition of VEGF protein expression in TNF-alpha-stimulated human KBM5 cells at 100 uM after 6 to 24 hrs by Western blot analysis. It counts as functional, cell-based. In short, it runs like this: (§4)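 Western blot: KBM-5 lysates (30 μg protein) separated by SDS-PAGE and probed with anti-cyclin D1, Bcl-2 or VEGF (1:1000). HRP secondary (1:3000) applied for 2 h, detection by ECL, bands quantified by densitometry.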
(In general: In western blotting, separated proteins are transferred to a membrane and probed.)

Series [12] can be described thus: Cytotoxicity against human KBM5 cells assessed as cell viability at 100 uM by trypan blue assay. To be noted: read-out: Activity. The class given is cell-based.
The subject of series [13] is KBM5. Briefly: Inhibition of NF-kappaB activation in human KBM5 cells at 100 uM treated for 12 hrs before TNFalpha challenge measured after 8 hrs by EMSA relative to control. The class given is cell-based. In a few lines:
as §3

Series [14] concerns the target Transcription factor p65 (Homo sapiens) (UniProt Q04206). Nature of the series: Inhibition of nuclear DNA binding to NF-kappaB p65 subunit in TNF-alpha-stimulated human KBM5 cells at 25 uM after 30 mins by EMSA relative to control. The class given is cell-based. In a few lines: as §1
The subject of series [15] is KBM5. Nature of the series: Intrinsic activity at IKK in TNF-alpha-stimulated human KBM5 cells at 10 to 100 uM added directly to IKK immune complexes in vitro by immunoprecipitation assay.
Series [16] deals with KBM5. Nature of the series: Inhibition of TNF-alpha-induced NF-kappaB activation in human KBM5 cells treated for 12 hrs before TNFalpha challenge measured after 30 mins by EMSA. It counts as cell-based. In short, it runs like this: as §2
Series [17] deals with KBM5. Nature of the series: Inhibition of Bcl-2 protein expression in TNF-alpha-stimulated human KBM5 cells at 100 uM after 6 to 24 hrs by Western blot analysis. The class given is functional, cell-based. In a few lines:
as §4

In series [18] the test system is KBM5. Briefly: Inhibition of TNF-alpha-induced NF-kappaB activation in human KBM5 cells at 100 uM treated for 12 hrs before TNFalpha challenge measured after 30 mins by EMSA. It counts as cell-based. In a few lines:
as §2

Series [19] can be described thus: Inhibition of cyclin D1 protein expression in TNF-alpha-stimulated human KBM5 cells at 100 uM after 6 to 24 hrs by Western blot analysis. It counts as functional, cell-based. In a few lines:
as §4

The test system of series [20] is KBM5. Nature of the series: Inhibition of NF-kappaB activation in human KBM5 cells at 100 uM treated for 12 hrs before TNFalpha challenge measured after 6 hrs by EMSA relative to control. The class given is cell-based. In a few lines: as §3

Each structure is given as a SMILES string. The source made the active and inactive calls. The rule behind the calls is not given here.

Transcription factor p65 (Homo sapiens), sequence (Q04206 whole entry): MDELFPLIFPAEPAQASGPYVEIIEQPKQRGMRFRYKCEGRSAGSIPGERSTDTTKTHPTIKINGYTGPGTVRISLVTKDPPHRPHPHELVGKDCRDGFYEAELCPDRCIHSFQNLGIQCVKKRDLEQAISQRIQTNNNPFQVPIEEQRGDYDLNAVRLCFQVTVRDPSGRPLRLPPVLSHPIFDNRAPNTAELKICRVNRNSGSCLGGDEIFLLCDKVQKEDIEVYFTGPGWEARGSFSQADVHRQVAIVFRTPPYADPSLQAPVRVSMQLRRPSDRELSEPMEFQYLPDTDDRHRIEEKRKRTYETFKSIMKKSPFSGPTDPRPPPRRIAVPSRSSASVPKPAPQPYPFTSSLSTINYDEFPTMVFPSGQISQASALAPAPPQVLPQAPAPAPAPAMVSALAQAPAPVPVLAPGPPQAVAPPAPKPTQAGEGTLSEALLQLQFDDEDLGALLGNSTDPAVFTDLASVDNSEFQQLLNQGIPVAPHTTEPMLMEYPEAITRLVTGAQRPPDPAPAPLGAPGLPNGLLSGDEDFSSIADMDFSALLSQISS

In general, inhibition refers to how much of the control response was suppressed. Consider `CCCCCCC[C@H](CO)[C@H](O)CCOCc1ccccc1`, for which the fold change (FC) in series [1] was found to be 3.9; in [2] it was 3.8; in series [3] it was 3.8; in the series on KBM5 [6] it was 4.5; with KBM5 [7], 4.2; with KBM5 [9] it was 1. Besides, the figures for the fold change (FC) (with KBM5 [13]; in series [14]; in the series with KBM5 [20]) were 2.5, 3.9 and 3.1, respectively. The inhibition result was “tde” in the series with KBM5 [4], “tde” with KBM5 [10], “Dose-dependent effect” with KBM5 [16] and 100% with KBM5 [18]. In the series on KBM5 [5], the inhibition entry is “inactive”. Further, the result in the series with KBM5 [8] was Active. The inhibition result (in [11]; in the series with KBM5 [17]; in series [19]) was “Active” each time. Also, the viability at 100 µM in series [12] is 98%. Besides, the outcome in the series on KBM5 [15] was inactive.
Compound `CCCCCCCCCC(=O)N1C(=O)OC[C@@H]1Cc1ccccc1` showed a fold change (FC) with KBM5 [6] of 2.4. Moreover, the result with KBM5 [8] was Active. For the same compound, in series [12], the viability at 100 µM is 97%.
In the series with KBM5 [6], `CCCCCCCC[C@H](CO)[C@H](O)CCOCc1ccccc1` had a fold change (FC) of 1.1. Besides, the outcome in the series on KBM5 [8] was Active. In addition, the viability at 100 µM in series [12] was found to be 97%.
For `CCCCCCCC[C@H](C(=O)N1C(=O)OC[C@@H]1Cc1ccccc1)[C@H](O)CCOCc1ccccc1`, the fold change (FC) in the series with KBM5 [6] is 1.3. In addition, the result in the series with KBM5 [8] was Active. In addition, in [12], the viability at 100 µM was 98%.
In turn, `CCCCCCCC[C@@H]1COC(C)(C)O[C@@H]1CCOCc1ccccc1` gave a fold change (FC) in the series with KBM5 [6] of 1.4. The result with KBM5 [8] was Active. Moreover, the viability at 100 µM in [12] was determined as 97%.
Take `CCCCCCCCCCCCCC[C@H]1COC(=O)C[C@H]1O`: the fold change (FC) with KBM5 [6] is 3.6. Further, in the series on KBM5 [8], the result was Active. Further, the viability at 100 µM in [12] stood at 95%. For the same compound, the inhibition in the series with KBM5 [18] was determined as 30%.

(Values after ChEMBL document CHEMBL1157701, “Inhibition of IkB kinase and NF-kappaB by a novel synthetic compound SK 2009” (Bioorg Med Chem, 2010).)
